The list is not random: actives were taken first. Their share in the collection is about 3.4%.
CHT PAM: allosterically activates the human high affinity choline transporter; Q9GZV3; CHT-expressing cells, membrane potential dye, choline EC20; active compounds read high; LV-AA mutant CHT in HEK293 cells; B-score at 10 µM; 310,000 tested, 0.49% active;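 active means initial fluorescence not abnormally high and integrated response B-score, plate-corrected, over 3 SD above library mean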
TMEM16A act: activators or potentiators of mouse TMEM16A chloride channel; Q8BHY3; B-score at 10 µM; HEK293 TMEM16A/YFP-H148Q/I152L, iodide quench fluorescence; active compounds read low; 340,000 tested, 0.3% active;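 active means fluorescence-ratio B-score plate-corrected deviation score at least 3 library SD below zero, with starting fluorescence score within 5 deviations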;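 further: channel opened by trigger with iodide after compound preincubation; score built on the fluorescence ratio of max minus min over baseline; more negative score means more quench and so TMEM16A activation or potentiation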
Target sequence (Q8BHY3 whole entry, looked up): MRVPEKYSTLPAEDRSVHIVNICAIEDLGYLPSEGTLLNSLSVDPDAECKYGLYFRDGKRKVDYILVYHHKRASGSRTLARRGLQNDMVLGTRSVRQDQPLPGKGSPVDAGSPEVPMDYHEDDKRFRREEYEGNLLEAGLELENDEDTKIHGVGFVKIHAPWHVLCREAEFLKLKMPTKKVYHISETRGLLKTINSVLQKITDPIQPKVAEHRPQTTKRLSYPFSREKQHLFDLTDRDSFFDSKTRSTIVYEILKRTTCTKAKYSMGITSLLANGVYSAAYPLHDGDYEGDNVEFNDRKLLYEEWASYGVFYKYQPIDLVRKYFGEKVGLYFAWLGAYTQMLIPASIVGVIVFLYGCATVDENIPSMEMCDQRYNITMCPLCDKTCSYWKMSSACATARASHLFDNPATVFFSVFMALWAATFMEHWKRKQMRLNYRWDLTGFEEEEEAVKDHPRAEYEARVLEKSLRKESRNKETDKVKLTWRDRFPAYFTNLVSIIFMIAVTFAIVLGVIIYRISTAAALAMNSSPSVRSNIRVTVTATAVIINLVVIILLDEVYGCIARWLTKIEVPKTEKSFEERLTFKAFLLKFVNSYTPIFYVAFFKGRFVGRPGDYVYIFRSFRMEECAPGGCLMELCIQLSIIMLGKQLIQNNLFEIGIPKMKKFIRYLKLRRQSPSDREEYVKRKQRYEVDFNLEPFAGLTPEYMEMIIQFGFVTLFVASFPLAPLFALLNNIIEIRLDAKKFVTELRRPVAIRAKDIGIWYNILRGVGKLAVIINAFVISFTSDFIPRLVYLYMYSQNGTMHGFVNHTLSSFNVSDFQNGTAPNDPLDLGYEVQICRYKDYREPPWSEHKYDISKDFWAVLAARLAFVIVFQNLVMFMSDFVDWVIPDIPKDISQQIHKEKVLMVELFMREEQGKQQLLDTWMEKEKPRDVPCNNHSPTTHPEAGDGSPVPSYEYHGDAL
CHT block: human CHT choline transport inhibition; Q9GZV3; CHT-expressing cells, membrane potential dye, choline response; active compounds read low; B-score at 10 µM; 310,000 tested, 0.86% active; AID 488975;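 active means B-score over 3 SD under the library average, and starting fluorescence ratio not unusually high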;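 further: choline stimulus applied at its EC90 after an EC20 pre-addition; B-score computed on integrated fluorescence ratio after choline addition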
IMP-1 inh: inhibitors of Pseudomonas aeruginosa IMP-1 metallo-beta-lactamase. purified IMP-1, nitrocefin hydrolysis, epi-absorbance fluorescence. inhibition, % at 5.6 µM. 290,000 tested, 0.45% active;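 active means inhibition above the mean plus 3 SD of all compounds in the same screening run, cut at about 4.5% in these data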
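System: Purified recombinant IMP-1 metallo-beta-lactamase enzyme | Measured by: Fluorescence quenching readout, ex 480/em 530 nm | Replication: Singlicate | Incubation: 15 min preincubation plus 25 min reaction at 25 °C | Evaluation: Percent inhibition from optical density relative to buffer-blank wells | Benchmarks: DMSO with and without IMP-1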
TMEM16A inh: mouse TMEM16A channel inhibition, primary screen; Q8BHY3; HEK293 TMEM16A/YFP iodide influx fluorescence, ionomycin; normalized B-score (activity score, 25-100; higher = stronger inhibition) at 10 µM; 310,000 tested, 1.2% active; AID 588511;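 active means ratio plate-corrected score three or more library SD toward inhibition, starting fluorescence score within five deviations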;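 further: score derived from kinetic fluorescence span divided by baseline fluorescence per well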
VIM-2 inhibitor: blocks Pseudomonas aeruginosa VIM-2 metallo-beta-lactamase. purified VIM-2, nitrocefin hydrolysis, epi-absorbance fluorescence. AID 1527. inhibition, % at 5.6 µM. 290,000 tested, 0.89% active;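 active means inhibition above the mean of all tested compounds plus 3 SD, cutoff set per screening run, cut at about 7.5% in these data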;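 further: red hydrolysis product quenches plate fluorescence so inhibitors raise well fluorescence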
Hits are given with their value; 0 = inactive; - = no result shown.

SMILES | CHT PAM | TMEM16A act | CHT block | IMP-1 inh | TMEM16A inh | VIM-2 inhibitor
COc1ccc(CC(=O)Nc2nc(-c3ccncc3)cs2)cc1 | 0 | 0 | 0 | 6.7 | 0 | 0
COc1ccc(NS(=O)(=O)c2cccc(C(=O)NCCCN3CCOCC3)c2)cc1 | 0 | 0 | 0 | - | 0 | -
Cc1nc2c(c(=O)c3ccccc3n2C)c(=O)n1-c1ccc(F)cc1 | 0 | 0 | 0 | 0 | 0 | 8.0
COc1ccccc1NC(=O)C(=O)N/N=C(\C)CC(=O)Nc1ccccc1C(F)(F)F | 0 | 0 | 0 | 0 | 0 | 0
O=C(NCC(c1ccc(F)cc1)N1CCOCC1)c1ccc([N+](=O)[O-])o1 (stereo unspecified) | - | 0 | - | - | - | -
CCn1c(=NC(=O)c2cccc(N3C(=O)CCC3=O)c2)sc2c(OC)ccc(OC)c21 | 0 | -6.4 | 0 | 0 | 0 | 0
COc1cccc(-c2nc(N3CCN(C)CC3)c3ccccc3n2)c1O | 0 | 0 | 0 | 0 | 0 | 10
O=C(NC1CCCCC1)C1CCC(=O)N(Cc2cccc(C(F)(F)F)c2)C1 (stereo unspecified) | 0 | 0 | 0 | 0 | 0 | 0
COc1ccccc1OC(C)C(=O)Nc1nc(-c2ccc(S(=O)(=O)N3CCOCC3)cc2)cs1 (stereo unspecified) | 0 | 0 | 0 | 0 | 0 | 0
CN1CCN(c2ccc(NC(=O)c3ccc(Oc4ccccc4)cc3)cc2)CC1 | 0 | 0 | 0 | 0 | 0 | 8.3
Cc1cc(N2CCN(S(=O)(=O)c3ccc(Cl)cc3)CC2)c2ccccc2n1 | 0 | 0 | 0 | 0 | 100 | 0
COc1ccc(N2CCn3c2nc2c3c(=O)n(CCc3ccccc3)c(=O)n2C)c(OC)c1 | - | - | - | 0 | - | 0
C/C(=N\NC(=O)c1ccc(Br)cc1)C1C(=O)c2ccccc2C1=O | 0 | 0 | -6.93 | 0 | 100 | 0
COCCN1C(=O)/C(=C/c2ccc(N3CCCC3)cc2)SC1=S | 0 | 0 | 0 | 4.5 | 0 | 0
CS(=O)(=O)c1ccc(C(=O)OCc2nnc(-c3ccc(Cl)cc3)o2)cc1[N+](=O)[O-] | 0 | 0 | 0 | 0 | 25 | 0
CC(Cc1ccc(O)c(O)c1)C(C)Cc1ccc(O)c(O)c1 (stereo unspecified) | 0 | - | 0 | - | 100 | -
Cc1cc(N2CCN(C)CC2)nc2ccc(NC(=S)NCc3cccs3)cc12 | 0 | 0 | 0 | 0 | 0 | 0
CCc1nc2ccc(C(=O)NCCCN3CCN(c4ccccc4F)CC3)cc2nc1CC | 0 | 0 | 0 | 0 | 0 | 0
Cc1c(C)c2ccc(OCC(=O)N3CC[C@@]4(O)CCCC[C@H]4C3)cc2oc1=O | 0 | -5.6 | 0 | 0 | 0 | 0
CC(=O)/C(C#N)=C1\NC(=O)C(Cc2ccccc2C)S1 (stereo unspecified) | 0 | 0 | 0 | 0 | 0 | 0
COc1ccc(-c2nc3ccccc3n2Cc2ccccc2)cc1 | 0 | 0 | 0 | 0 | 0 | 0
COc1ccc2nc(C)cc(SCC(=O)O)c2c1 | 0 | 0 | 0 | 0 | 0 | 0
Cc1cc(Nc2ccc3c(c2)OCCO3)n2nc(C)nc2n1 | 0 | 0 | 0 | 0 | 0 | 14
Cc1cc(=O)oc2cc(OCC(=O)Nc3ccc(CN4CCOCC4)cc3)ccc12 | 0 | 0 | 0 | 0 | 0 | 0
Cc1nnc2n(C3CCCCC3)c(=O)c3c4c(sc3n12)COC(C)(C)C4 | 0 | -14.7 | 0 | 0 | 0 | 0
SMILES | CHT PAM | TMEM16A act | CHT block | IMP-1 inh | TMEM16A inh | VIM-2 inhibitor
Cc1ccc(/C=C2/Sc3ccc(C(=O)NCCN4CCOCC4)cc3NC2=O)cc1 | 0 | 0 | 0 | 0 | 0 | 0
O=c1c2c(-c3ccccc3)csc2ncn1/N=C/c1cccc([N+](=O)[O-])c1O | 0 | 0 | 0 | 0 | 25 | 0
CC(c1ccccc1)C(Cc1nc2ccccc2[nH]1)c1nc2ccccc2[nH]1 (stereo unspecified) | 0 | - | 0 | 0 | 0 | 0
O=C(OC(C(=O)O)C(OC(=O)c1ccccc1)C(=O)NCc1ccccc1)c1ccccc1 (stereo unspecified) | 0 | 0 | 0 | 6.4 | 0 | 0
CN(c1ccc(Br)cc1)S(=O)(=O)c1ccc2[nH]cc(C(=O)NCCN3CCOCC3)c(=O)c2c1 | 0 | 0 | 0 | 0 | 0 | 0
COc1cc(NC(=O)c2cccs2)c(OC)cc1NC(=O)Nc1ccc(F)cc1 | 0 | 0 | 0 | 0 | 0 | 0
CCC(=O)Nc1ccc(C(=O)NNC(=O)C2CCCCC2)cc1 | 0 | 0 | 0 | 0 | 0 | 0
O=C(Nc1ccc(F)cc1)c1cccc2c1C(=O)N(CC1CCCO1)C2 (stereo unspecified) | 0 | 0 | 0 | 0 | 0 | 0
O=S(=O)(NC1CCCCC1N1CCN(c2cccc(Cl)c2)CC1)c1ccccc1 (stereo unspecified) | 0 | 0 | 0 | 0 | 0 | 0
Nc1ccc(NC(=O)c2ccccc2)c2c1C(=O)c1ccccc1C2=O | 0 | 0 | 0 | 0 | 0 | 0
CCc1ccc(O)c(CNCCNCc2cc(CC)ccc2O)c1 | 0 | 0 | -6.8 | - | 0 | -
FC(F)(F)c1cccc(N2CCN(C(=S)NCC3CCCO3)CC2)c1 (stereo unspecified) | 0 | 0 | 0 | 0 | 25 | 0
O=C(C1CCN(S(=O)(=O)c2cccc3nsnc23)CC1)N1CC=C(c2ccccc2)CC1 | 0 | 0 | 0 | 0 | 25 | 0
Cc1occc1-c1n[nH]c(=S)n1-c1ccccc1 | 0 | 0 | 0 | 0 | 0 | 8.7
CCc1nn2cc(C(=O)c3cc(Cl)ccc3O)cnc2c1-c1ccc(F)cc1 | 0 | 0 | 0 | 0 | 100 | 0
Cc1cccc(/C=C/C(=O)c2cc(Br)ccc(=O)c2O)c1 | 0 | 0 | 0 | 0 | 25 | 0
CN1CCN(c2nnc(-c3ccc(Cl)cc3)c3ccccc23)CC1 | 0 | 0 | 0 | 0 | 0 | 10
Cn1c(SCc2nc(-c3ccc(Br)cc3)no2)nnc1-c1ccco1 | 0 | 0 | 0 | 0 | 0 | 0
CC(C)S(=O)(=O)C1=NSC2=NC(=O)/C(=C\c3ccc(OC(=O)c4ccco4)cc3)C(=N)N21 | 0 | 0 | -8.2 | 0 | 0 | 0
O=C1/C(=C\c2ccc(O)c(O)c2)SC(=S)N1Cc1ccccc1 | 0 | 0 | 0 | 0 | 0 | 0
Cc1ccc(NC(=S)NCc2cccs2)cc1 | 0 | 0 | 0 | 0 | 0 | 0
Cc1nn(CCCC(=O)NCCc2ccccc2)c(=O)c2nccn12 | 0 | 0 | 0 | 0 | 0 | 0
O=C(CCc1c[nH]c2ccccc12)NCC(=O)Nc1ccc(F)c(F)c1F | 0 | -6.3 | 0 | 0 | 0 | 0
O=C(Nc1cccnc1)c1ccc(Oc2ccccc2)cc1 | 0 | 0 | 0 | 0 | 25 | 0
O=C(CSc1nc2ccccc2c(=O)n1-c1ccccc1)NCC1CCCO1 (stereo unspecified) | 0 | 0 | 0 | 0 | 0 | 0
SMILES | CHT PAM | TMEM16A act | CHT block | IMP-1 inh | TMEM16A inh | VIM-2 inhibitor
CCOC(=O)Cn1cc(Cl)cc(C(=O)Nc2ccccc2)c1=O | 0 | 0 | 0 | 0 | 0 | 0
O=c1c2cc(Cl)ccc2oc2nc3n(c(=O)c12)CCCS3 | 0 | 0 | 0 | 0 | 0 | 9.7
CC(C)Cn1c(SCC(=O)NC(=O)NC2CCCC2)nc2ccccc21 | 0 | 0 | 0 | 0 | 25 | 0
COc1cc(C(=O)NCCC2=CCCCC2)cc(OC)c1OC | 0 | 0 | 0 | 0 | 0 | 0
O=C(c1cc(COc2cccc(C(F)(F)F)c2)on1)N1CCC(Oc2cccnc2)CC1 | 0 | 0 | 0 | 0 | 0 | 0
COc1ccc(N2CCOCC2)c(NC(=O)c2ccc3c(c2)OCO3)c1 | 0 | 0 | 0 | 0 | 0 | 0

From PubChem
